Calls of active or inactive are those of the source. The calls are words filed in the database; no cut-off is given here.
What was measured:
Mus musculus [1] = assay: Inhibition of arachidonic acid-induced LTB4 production in mouse ear at 30 mg/kg, po administered 4 hrs before arachidonic acid challenge; format: functional
Method in brief: (§1)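 Mice given 30 mg/kg orally in 0.5% methocel 4 h before AA (4 mg in 40 µL ethanol) on one ear, ethanol alone on the other. After 30 min, 6 mm punches weighed and assayed for LTB4 and CysLTs. n = 3/group; means ± SEM; two-tailed t-test versus vehicle.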

Mus musculus [2] = assay: Inhibition of arachidonic acid-induced LTB4 production in topically dosed mouse at 0.1%; format: functional
Method in brief: (§2)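 AA (4 mg/ear in ethanol) applied topically to mouse ear, compound applied topically at 0.01% or 0.1%. After 30 min, 6 mm ear punches weighed and assayed for CysLTs and LTB4. n = 3/group; means ± SEM; ANOVA with Dunnett's post hoc test, or t-test, versus vehicle.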

Rattus norvegicus [3] = assay: Skin irritant activity in abraded rat skin model at 10 mg/mL (2 mL), topical after 72 hrs; settings: in vivo
Mus musculus [4] = assay: Inhibition of arachidonic acid-induced LTB4 production in topically dosed mouse ear; format: functional, organism-based; method in brief: as §2
[5] = Inhibition of […]-induced LTB4 synthesis in human leukocytes; format: functional, cell-based; settings: Leukocyte
Method in brief: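 Human leukocytes stimulated with calcium ionophore […]; LTB4 synthesis measured; IC50.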

Blood [6] = assay: Inhibition of […]-induced LTB4 synthesis in human whole blood after 5 hrs; format: functional, tissue-based
Mus musculus [7] = assay: Inhibition of arachidonic acid-induced cysteinyl leukotriene production in mouse ear at 30 mg/kg, po administered 4 hrs before arachidonic acid challenge; format: functional; method in brief: as §1
Blood [8] = assay: Inhibition of […]-induced LTB4 synthesis in mouse whole blood after 15 mins; format: functional, tissue-based; settings: 0.25 h
[9] = Solubility of the compound in water; format: physicochemical; settings: buffer
Rattus norvegicus [10] = assay: Skin irritant activity in abraded rat skin model treated topically after 72 hrs; format: ADME, organism-based; settings: in vivo, topical_or_ocular
Method in brief: (§3)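 Healthy male rats shaved and skin abraded; 2 mL of 10 mg/mL solution in topical vehicle applied over 20% of body area, occluded 24 h, site then cleaned. Draize scoring for erythema/edema and body weight followed over 72 h.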

Blood [11] = assay: Inhibition of […]-induced LTB4 synthesis in human whole blood after 15 mins; format: functional, tissue-based; settings: 0.25 h
[12] = Solubility of the compound in propylene glycol; format: physicochemical
[13] = target: T1, Arachidonate 5-lipoxygenase-activating protein (Homo sapiens, UniProt P20292); assay: Binding affinity to FLAP in human PMN by radioligand displacement assay
T1 sequence (P20292 whole entry): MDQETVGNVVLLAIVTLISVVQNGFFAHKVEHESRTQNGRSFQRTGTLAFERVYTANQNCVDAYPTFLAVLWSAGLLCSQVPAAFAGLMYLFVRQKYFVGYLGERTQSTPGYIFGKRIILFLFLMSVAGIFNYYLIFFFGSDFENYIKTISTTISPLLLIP
Method in brief: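 Tritiated-ligand displacement from FLAP-containing membranes; IC50, n = 6.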

Blood [14] = assay: Inhibition of […]-induced LTB4 synthesis in mouse whole blood after 4 hrs; format: functional, tissue-based
Cytochrome P450 2D6 = Cytochrome P450 2D6 (Homo sapiens, UniProt P10635); assay: Inhibition of CYP2D6; format: ADME
Sequence of Cytochrome P450 2D6 (P10635 whole entry): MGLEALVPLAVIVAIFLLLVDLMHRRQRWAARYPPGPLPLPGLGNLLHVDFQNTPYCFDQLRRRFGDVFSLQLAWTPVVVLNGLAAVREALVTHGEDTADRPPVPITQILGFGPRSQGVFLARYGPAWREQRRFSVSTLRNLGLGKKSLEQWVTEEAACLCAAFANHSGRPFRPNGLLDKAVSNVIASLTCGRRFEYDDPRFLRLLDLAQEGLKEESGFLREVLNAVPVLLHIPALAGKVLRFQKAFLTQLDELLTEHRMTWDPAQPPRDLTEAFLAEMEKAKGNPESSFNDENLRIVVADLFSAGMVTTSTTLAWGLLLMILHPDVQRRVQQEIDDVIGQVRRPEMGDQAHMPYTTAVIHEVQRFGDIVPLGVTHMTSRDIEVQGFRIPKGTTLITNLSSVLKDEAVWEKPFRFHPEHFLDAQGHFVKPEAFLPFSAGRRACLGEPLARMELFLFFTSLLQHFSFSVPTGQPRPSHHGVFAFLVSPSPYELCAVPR

Mus musculus [15] = assay: Inhibition of arachidonic acid-induced ear edema in topically dosed mouse at 1 to 10%; format: functional, organism-based
Blood [16] = assay: Inhibition of […]-induced LTB4 synthesis in rat whole blood after 15 mins; format: functional, tissue-based; settings: 0.25 h
Cytochrome P450 3A4 = Cytochrome P450 3A4 (Homo sapiens, UniProt P08684); assay: Inhibition of CYP3A4; format: ADME
Sequence of Cytochrome P450 3A4 (P08684 whole entry): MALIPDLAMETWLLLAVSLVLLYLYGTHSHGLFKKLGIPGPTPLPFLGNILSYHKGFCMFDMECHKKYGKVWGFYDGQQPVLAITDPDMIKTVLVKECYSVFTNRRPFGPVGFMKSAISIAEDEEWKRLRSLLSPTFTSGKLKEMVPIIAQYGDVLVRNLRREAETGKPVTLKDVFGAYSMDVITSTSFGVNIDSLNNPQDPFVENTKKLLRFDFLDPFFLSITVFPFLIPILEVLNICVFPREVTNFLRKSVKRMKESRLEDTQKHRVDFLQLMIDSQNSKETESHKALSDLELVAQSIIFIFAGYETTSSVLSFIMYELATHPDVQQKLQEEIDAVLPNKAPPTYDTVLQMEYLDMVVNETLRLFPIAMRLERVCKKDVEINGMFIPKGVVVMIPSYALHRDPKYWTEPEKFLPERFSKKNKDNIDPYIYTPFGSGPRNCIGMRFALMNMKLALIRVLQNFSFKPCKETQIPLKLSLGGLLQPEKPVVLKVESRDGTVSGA

[17] = target: T2, Prostaglandin G/H synthase 2 (Homo sapiens, UniProt P35354); assay: Inhibition of COX2
T2 sequence (P35354 whole entry): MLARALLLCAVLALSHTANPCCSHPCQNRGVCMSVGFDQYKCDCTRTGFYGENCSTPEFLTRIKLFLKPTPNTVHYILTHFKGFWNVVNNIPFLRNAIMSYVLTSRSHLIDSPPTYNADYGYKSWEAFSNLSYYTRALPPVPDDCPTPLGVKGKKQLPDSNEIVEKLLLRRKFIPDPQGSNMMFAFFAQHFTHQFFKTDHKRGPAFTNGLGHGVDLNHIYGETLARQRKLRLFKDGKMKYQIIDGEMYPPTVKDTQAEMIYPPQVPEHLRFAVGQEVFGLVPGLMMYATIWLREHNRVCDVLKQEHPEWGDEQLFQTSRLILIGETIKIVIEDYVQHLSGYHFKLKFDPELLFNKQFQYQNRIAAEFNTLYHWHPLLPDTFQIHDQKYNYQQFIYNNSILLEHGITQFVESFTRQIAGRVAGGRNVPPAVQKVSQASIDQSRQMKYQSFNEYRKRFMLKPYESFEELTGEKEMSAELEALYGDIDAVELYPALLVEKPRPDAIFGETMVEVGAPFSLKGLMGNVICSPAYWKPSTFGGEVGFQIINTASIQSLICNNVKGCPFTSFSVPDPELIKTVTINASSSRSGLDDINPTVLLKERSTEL

Mus musculus [18] = assay: Inhibition of arachidonic acid-induced ear edema in mouse at 30 mg/kg, po administered 4 hrs before arachidonic acid challenge; format: functional; method in brief: as §1
Rattus norvegicus [19] = assay: Skin irritant activity in abraded rat skin model at 10 mg/mL (2 mL), topical after 72 hrs; settings: in vivo; remark: listed apart in the source
[20] = Solubility of the compound in transcutol; format: physicochemical
[21] = target: Prostaglandin G/H synthase 1 (Homo sapiens, UniProt P23219); assay: Inhibition of COX1
Sequence of Prostaglandin G/H synthase 1 (P23219 whole entry): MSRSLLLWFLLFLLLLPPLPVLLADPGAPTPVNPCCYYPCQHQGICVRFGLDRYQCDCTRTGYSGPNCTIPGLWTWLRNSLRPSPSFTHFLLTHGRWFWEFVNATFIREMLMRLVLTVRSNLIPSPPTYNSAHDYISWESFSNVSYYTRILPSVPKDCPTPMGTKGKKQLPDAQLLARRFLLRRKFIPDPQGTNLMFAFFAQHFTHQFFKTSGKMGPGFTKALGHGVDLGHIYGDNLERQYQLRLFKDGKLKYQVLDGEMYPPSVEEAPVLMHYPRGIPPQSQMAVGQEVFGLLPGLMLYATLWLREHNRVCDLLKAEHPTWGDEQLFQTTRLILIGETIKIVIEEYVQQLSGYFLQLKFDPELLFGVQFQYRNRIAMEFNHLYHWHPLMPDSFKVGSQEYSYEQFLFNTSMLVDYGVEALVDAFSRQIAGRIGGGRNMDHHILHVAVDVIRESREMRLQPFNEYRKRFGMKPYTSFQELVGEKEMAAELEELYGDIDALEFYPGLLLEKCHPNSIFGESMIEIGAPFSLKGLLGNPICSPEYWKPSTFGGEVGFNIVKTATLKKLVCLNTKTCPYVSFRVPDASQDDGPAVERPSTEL

Mus musculus [22] = assay: Inhibition of arachidonic acid-induced LTB4 production in topically dosed mouse at 1 to 10%; format: functional, organism-based
Cytochrome P450 2C9 = Cytochrome P450 2C9 (Homo sapiens, UniProt P11712); assay: Inhibition of CYP2C9; format: ADME
Sequence of Cytochrome P450 2C9 (P11712 whole entry): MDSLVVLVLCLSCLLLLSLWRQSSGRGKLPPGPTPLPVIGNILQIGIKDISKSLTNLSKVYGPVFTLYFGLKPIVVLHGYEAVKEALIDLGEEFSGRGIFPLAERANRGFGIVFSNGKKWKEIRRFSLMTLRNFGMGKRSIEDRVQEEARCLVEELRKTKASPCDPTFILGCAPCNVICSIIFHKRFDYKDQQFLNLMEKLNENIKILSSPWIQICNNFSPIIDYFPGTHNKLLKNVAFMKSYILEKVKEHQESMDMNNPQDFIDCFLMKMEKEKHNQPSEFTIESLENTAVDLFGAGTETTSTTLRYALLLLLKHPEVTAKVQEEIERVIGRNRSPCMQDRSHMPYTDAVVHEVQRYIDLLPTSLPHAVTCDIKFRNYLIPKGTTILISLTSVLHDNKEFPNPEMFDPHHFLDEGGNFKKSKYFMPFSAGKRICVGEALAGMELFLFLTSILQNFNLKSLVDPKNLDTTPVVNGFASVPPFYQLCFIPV

Blood [23] = assay: Inhibition of […]-induced LTB4 synthesis in rat whole blood after 4 hrs; format: functional, tissue-based
Mus musculus [24] = assay: Inhibition of arachidonic acid-induced ear edema in topically dosed mouse at 0.1%; format: functional; method in brief: as §2
[25] = Drug level in mouse plasma at 30 mg/kg, po after 4.5 hrs; settings: read-out: Drug uptake
Mus musculus [26] = assay: Inhibition of arachidonic acid-induced cysteinyl leukotriene production in topically dosed mouse at 0.1%; format: functional; method in brief: as §2
[27] = Terminal half life in rat at 1 mg/kg, iv; format: ADME, organism-based; set-up: dose 1 mg/kg, route intravenous; settings: in vivo, read-out: beta t1/2 (converted)
Method in brief: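 Rat given 1 mg/kg intravenously in 10% EtOH/40% PEG400/50% water; plasma concentration–time profile used for terminal half-life.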

Rattus norvegicus [28] = species on record: Rattus norvegicus; assay: Toxicity in rat assessed as change in body weight after 72 hrs; format: organism-based; settings: in vivo; method in brief: as §3
Mus musculus [29] = assay: Inhibition of arachidonic acid-induced cysteinyl leukotriene production in topically dosed mouse at 1 to 10%; format: functional, organism-based
Mus musculus [30] = assay: Inhibition of arachidonic acid-induced cysteinyl leukotriene production in topically dosed mouse ear; format: functional, organism-based; method in brief: as §2

COc1cnc(-c2ccc(Cn3c(CC(C)(C)C(=O)[O-])c(SC(C)(C)C)c4cc(OCc5ccc(C)cn5)ccc43)cc2)nc1.[Na+]
inhibition in vivo at 30 mg/kg (Mus musculus [1]): 33%
inhibition (INH) (Mus musculus [2]): 55%
Activity (Rattus norvegicus [3]): Non-toxic
inhibition (Mus musculus [4]): Dose-dependent effect
IC50 [5]: 0.6 nM
IC50 (Blood [6]): 81 nM
inhibition in vivo at 30 mg/kg (Mus musculus [7]): 57%
IC50 (Blood [8]): 26 nM
solubility [9]: 10%
Activity (Rattus norvegicus [10]): Non-toxic
IC50 (Blood [11]): 161 nM
solubility [12]: 75%
IC50 [13]: 2 nM
IC50 (Blood [14]): 4 nM
IC50 (Cytochrome P450 2D6): > 30000 nM
inhibition (Mus musculus [15]): inactive
IC50 (Blood [16]): 78 nM
IC50 (Cytochrome P450 3A4): 8800 nM
IC50 [17]: > 100000 nM
inhibition in vivo at 30 mg/kg (Mus musculus [18]): 65%
Activity (Rattus norvegicus [19]): Non-toxic
solubility [20]: 15%
IC50 [21]: > 100000 nM
inhibition (Mus musculus [22]): inactive
IC50 (Cytochrome P450 2C9): 4500 nM
IC50 (Blood [23]): 11 nM
inhibition (INH) (Mus musculus [24]): 61%
concentration at 4.5 h [25]: 1500 nM
inhibition (INH) (Mus musculus [26]): 37%
half-life [27]: 2 h
Activity (Rattus norvegicus [28]): Non-toxic
inhibition (Mus musculus [29]): inactive
inhibition (Mus musculus [30]): Dose-dependent effect
